Calls of active or inactive are those of the source. No cut-off for these calls is given here.
Columns and labels:
Feline coronavirus = assay: Antiviral activity against Feline coronavirus infected in feline CRFK cells assessed as inhibition of virus-induced cytopathic effect at 0.32 to 100 uM; assay type: functional, organism-based
Procedure, shortened: (§1)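 Confluent cell cultures were infected with 100 CCID50 of virus in the presence of test compound at 100, 40, 8, 1.6 and 0.32 μM. Cytopathic effect was scored once it was complete in untreated infected controls.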

[1] = tested on: Radical scavenging activity; assay: Antioxidant activity assessed as DPPH free radical scavenging activity at 100 uM after 20 mins by spectrophotometric analysis; assay type: functional
Procedure, shortened: (§2)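 0.05 mM DPPH in absolute ethanol mixed with an equal volume of compound in DMSO (final 100 μM). Shaken and left 20 or 60 min, then absorbance read at 517 nm and percent activity calculated. Three replicates, averaged.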

Coxsackievirus B4 [2] = assay: Antiviral activity against Coxsackievirus B4 infected in african green monkey Vero cells assessed as inhibition of virus-induced cytopathic effect at 0.32 to 100 uM; assay type: functional, organism-based; procedure, shortened: as §1
Felid alphaherpesvirus 1 = assay: Antiviral activity against Feline herpesvirus infected in feline CRFK cells assessed as inhibition of virus-induced cytopathic effect at 0.32 to 100 uM; assay type: functional, organism-based; procedure, shortened: as §1
[3] = tested on: Human immunodeficiency virus 2; assay: Antiviral activity against HIV2 ROD infected in human CEM cells assessed as inhibition of virus-induced CEM giant cell formation at 0.32 to 100 uM after 4 days; assay type: functional, organism-based; details: ISOLATE ROD, CCRF-CEM
Procedure, shortened: (§3)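 CEM cells (~3 × 10^5 cells/cm³) exposed to 100 CCID50/ml of virus and seeded into wells holding compound dilutions. Incubated 4 days at 37 °C, then giant cell formation examined microscopically.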

Glycine max = assay: Inhibition of soybean LOX assessed as conversion of sodium linoleate to 13- hydroperoxylinoleic acid at 100 uM
L1210 = assay: Cytostatic activity against mouse L1210 cells after 2 days by coulter counter analysis; assay type: functional, cell-based; details: L1210, 48 h
Procedure, shortened: (§4)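 300,000–500,000 cells/ml mixed 1:1 with compound dilutions and incubated at 37 °C for 2 days (L1210) or 3 days (CEM, HeLa). Cell number counted with a Coulter counter; HeLa trypsinized before counting.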

CCRF-CEM = assay: Cytostatic activity against human CEM cells after 3 days by coulter counter analysis; assay type: functional, cell-based; details: 72 h; procedure, shortened: as §4
MCF7 = assay: Cytostatic activity against human MCF7 cells after 72 hrs by MTT assay; assay type: functional, cell-based; details: MCF7, 72 h
Procedure, shortened: (§5)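 Monolayers in DMEM with 10% FBS, 2 mM L-glutamine and penicillin/streptomycin, 37 °C, 5% CO2. Seeded at 1–3 × 10^4 cells/ml, then compound added in tenfold dilutions (10⁻⁸–10⁻⁴ M) for 72 h. MTT read at 570 nm; percent growth taken against time-zero and untreated controls. IC50 by linear regression; quadruplicate, at least two experiments.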

Influenza A virus [4] = assay: Antiviral activity against Influenza A virus H1N1 infected in MDCK cells assessed as inhibition of virus-induced cytopathic effect at 0.32 to 100 uM; assay type: functional, organism-based
Procedure, shortened: (§6)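 Confluent MDCK monolayers were infected in the presence of the compound at 100, 40, 8, 1.6 and 0.32 μM. Viral cytopathicity was scored once it was complete in untreated infected control cultures.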

[5] = Antioxidant activity assessed as inhibition of AAPH-induced linoleic acid lipid peroxidation by measuring conjugated diene hydroperoxide level; assay type: functional; parameters: concentration or dose not given beside the values; details: dose or concentration not given here
Procedure, shortened: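 Linoleic acid sodium salt (10 μL of 16 mM) in 0.05 M phosphate buffer pH 7.4 at 37 °C. Oxidation started under air with 50 μL of 40 mM AAPH. Conjugated diene hydroperoxide formation followed as absorbance rise at 234 nm; control contains the same DMSO level. At least triplicate.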

Human respirovirus 3 = assay: Antiviral activity against Parainfluenza virus 3 infected in african green monkey Vero cells assessed as inhibition of virus-induced cytopathic effect at 0.32 to 100 uM; assay type: functional, organism-based; procedure, shortened: as §1
HeLa = assay: Cytostatic activity against human HeLa cells after 3 days by coulter counter analysis; assay type: functional, cell-based; details: 72 h; procedure, shortened: as §4
HCT-116 = assay: Cytostatic activity against human HCT116 cells after 72 hrs by MTT assay; assay type: functional, cell-based; details: HCT-116, 72 h; procedure, shortened: as §5
Sindbis virus = assay: Antiviral activity against Sindbis virus infected in african green monkey Vero cells assessed as inhibition of virus-induced cytopathic effect at 0.32 to 100 uM; assay type: functional, organism-based; procedure, shortened: as §1
[6] = tested on: Respiratory syncytial virus; assay: Antiviral activity against RSV infected in human cervix carcinoma cells assessed as inhibition of virus-induced cytopathic effect at 0.32 to 100 uM; assay type: functional, organism-based; procedure, shortened: as §1
Influenza B virus = assay: Antiviral activity against Influenza B virus infected in MDCK cells assessed as inhibition of virus-induced cytopathic effect at 0.32 to 100 uM; assay type: functional, organism-based; procedure, shortened: as §6
[7] = tested on: Radical scavenging activity; assay: Antioxidant activity assessed as DPPH free radical scavenging activity at 100 uM after 60 mins by spectrophotometric analysis; assay type: functional; procedure, shortened: as §2
[8] = tested on: Vesicular stomatitis virus; assay: Antiviral activity against Vesicular stomatitis virus infected in human cervix carcinoma cells assessed as inhibition of virus-induced cytopathic effect at 0.32 to 100 uM; assay type: functional, organism-based
Procedure, shortened: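 Confluent human cervix carcinoma (HeLa) cultures received 100 CCID50 of VSV together with the compound at 100, 40, 8, 1.6 or 0.32 μM. Cytopathicity was read at the point of full CPE in infected, untreated control wells.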

Human alphaherpesvirus 1 = assay: Antiviral activity against HSV1 KOS infected in human lung fibroblast assessed as inhibition of virus-induced cytopathic effect at 0.32 to 100 uM; assay type: functional, organism-based; procedure, shortened: as §1
Punta Toro virus = assay: Antiviral activity against Punta Toro virus infected in african green monkey Vero cells assessed as inhibition of virus-induced cytopathic effect at 0.32 to 100 uM; assay type: functional, organism-based; procedure, shortened: as §1
Influenza A virus [9] = assay: Antiviral activity against Influenza A virus H3N2 infected in MDCK cells assessed as inhibition of virus-induced cytopathic effect at 0.32 to 100 uM; assay type: functional, organism-based; procedure, shortened: as §6
NCI-H460 = assay: Cytostatic activity against human NCI-H460 cells after 72 hrs by MTT assay; assay type: functional, cell-based; details: NCI-H460, 72 h; procedure, shortened: as §5
[10] = tested on: Vesicular stomatitis virus; assay: Antiviral activity against VSV infected in human lung fibroblast assessed as inhibition of virus-induced cytopathic effect at 0.32 to 100 uM; assay type: functional, organism-based
Vaccinia virus = assay: Antiviral activity against Vaccinia virus infected in human lung fibroblast assessed as inhibition of virus-induced cytopathic effect at 0.32 to 100 uM; assay type: functional, organism-based; details: Orthopoxvirus vaccinia
[11] = tested on: Mammalian orthoreovirus 1; assay: Antiviral activity against Reovirus-1 infected in african green monkey Vero cells assessed as inhibition of virus-induced cytopathic effect at 0.32 to 100 uM; assay type: functional, organism-based; procedure, shortened: as §1
Human alphaherpesvirus 2 = assay: Antiviral activity against HSV2 G infected in human lung fibroblast assessed as inhibition of virus-induced cytopathic effect at 0.32 to 100 uM; assay type: functional, organism-based; details: strain G; procedure, shortened: as §1
Coxsackievirus B4 [12] = assay: Antiviral activity against Coxsackievirus B4 infected in human cervix carcinoma cells assessed as inhibition of virus-induced cytopathic effect at 0.32 to 100 uM; assay type: functional, organism-based; procedure, shortened: as §1
[13] = tested on: Human immunodeficiency virus 1; assay: Antiviral activity against HIV1 3B infected in human CEM cells assessed as inhibition of virus-induced CEM giant cell formation at 0.32 to 100 uM after 4 days; assay type: functional, organism-based; details: CCRF-CEM; procedure, shortened: as §3

| Compound | inhibition (Feline coronavirus) | Activity [1] | inhibition (Coxsackievirus B4 [2]) | inhibition (Felid alphaherpesvirus 1) | inhibition [3] | inhibition (Glycine max) | IC50 (L1210) [µM] | IC50 (CCRF-CEM) [µM] | IC50 (MCF7) [µM] | inhibition (Influenza A virus [4]) | inhibition [5] [%] | inhibition (Human respirovirus 3) | IC50 (HeLa) [µM] | IC50 (HCT-116) [µM] | inhibition (Sindbis virus) | inhibition [6] | inhibition (Influenza B virus) | Activity [7] | inhibition [8] | inhibition (Human alphaherpesvirus 1) | other results |
| --- | --- | --- | --- | --- | --- | --- | --- | --- | --- | --- | --- | --- | --- | --- | --- | --- | --- | --- | --- | --- | --- |
| CC(C(=O)NNC(=O)NNC(=O)NOCc1ccccc1)c1cccc(Cc2ccccc2)c1 (centres undefined) | inactive | 10% | inactive | inactive | inactive | inactive | 102 | 96 | 19 | inactive | 100 | inactive | 76 | 64 | inactive | inactive | inactive | 19% | inactive | inactive | inhibition (Punta Toro virus): inactive; inhibition (Influenza A virus [9]): inactive; IC50 (NCI-H460): > 100 µM; inhibition [10]: inactive; inhibition (Vaccinia virus): inactive; inhibition [11]: inactive; inhibition (Human alphaherpesvirus 2): inactive; inhibition (Coxsackievirus B4 [12]): inactive; inhibition [13]: inactive |
| CC(C(=O)NNC(=O)NNC(=O)NO)c1cccc(Oc2ccccc2)c1 (centres undefined) | inactive | 23% | inactive | inactive | inactive | inactive | > 250 | > 250 | > 100 | inactive | 13 | inactive | ≥ 250 | > 100 | inactive | inactive | inactive | 48% | inactive | inactive | inhibition (Punta Toro virus): inactive; inhibition (Influenza A virus [9]): inactive; IC50 (NCI-H460): > 100 µM; inhibition [10]: inactive; inhibition (Vaccinia virus): inactive; inhibition [11]: inactive; inhibition (Human alphaherpesvirus 2): inactive; inhibition (Coxsackievirus B4 [12]): inactive; inhibition [13]: inactive |
| O=C(NNC(=O)n1nnc2ccccc21)NOCc1ccccc1 | inactive | 85% | inactive | inactive | inactive | inactive | > 250 | > 250 | > 100 | inactive | 31 | inactive | > 250 | > 100 | inactive | inactive | inactive | 85% | inactive | inactive | inhibition (Punta Toro virus): inactive; inhibition (Influenza A virus [9]): inactive; IC50 (NCI-H460): > 100 µM; inhibition [10]: inactive; inhibition (Vaccinia virus): inactive; inhibition [11]: inactive; inhibition (Human alphaherpesvirus 2): inactive; inhibition (Coxsackievirus B4 [12]): inactive; inhibition [13]: inactive |
| CC(C)Cc1ccc(C(C)C(=O)NNC(=O)NC2CCCC2)cc1 (centres undefined) | inactive | 4% | inactive | inactive | inactive | inactive | 103 | 74 | 18 | inactive | 26 | inactive | 80 | 32 | inactive | inactive | inactive | 7% | inactive | inactive | inhibition (Punta Toro virus): inactive; inhibition (Influenza A virus [9]): inactive; IC50 (NCI-H460): 32 µM; inhibition [10]: inactive; inhibition (Vaccinia virus): inactive; inhibition [11]: inactive; inhibition (Human alphaherpesvirus 2): inactive; inhibition (Coxsackievirus B4 [12]): inactive; inhibition [13]: inactive |
| CC(C(=O)NN)c1cccc(Oc2ccccc2)c1 (centres undefined) | inactive | inactive | inactive | inactive | inactive | 3% | 212 | 154 | > 100 | inactive | 10 | inactive | 120 | > 100 | inactive | inactive | inactive | 1% | inactive | inactive | inhibition (Punta Toro virus): inactive; inhibition (Influenza A virus [9]): inactive; IC50 (NCI-H460): > 100 µM; inhibition [10]: inactive; inhibition (Vaccinia virus): inactive; inhibition [11]: inactive; inhibition (Human alphaherpesvirus 2): inactive; inhibition (Coxsackievirus B4 [12]): inactive; inhibition [13]: inactive |
| CC(C(=O)NNC(=O)NOCc1ccccc1)c1cccc(Oc2ccccc2)c1 (centres undefined) | inactive | inactive | inactive | inactive | inactive | 6% | 84 | 91 | 81 | inactive | 8 | inactive | 76 | 76 | inactive | inactive | inactive | inactive | inactive | inactive | inhibition (Punta Toro virus): inactive; inhibition (Influenza A virus [9]): inactive; IC50 (NCI-H460): > 100 µM; inhibition [10]: inactive; inhibition (Vaccinia virus): inactive; inhibition [11]: inactive; inhibition (Human alphaherpesvirus 2): inactive; inhibition (Coxsackievirus B4 [12]): inactive; inhibition [13]: inactive |

From ChEMBL document CHEMBL2010803, “Novel NSAID 1-acyl-4-cycloalkyl/arylsemicarbazides and 1-acyl-5-benzyloxy/hydroxy carbamoylcarbazides as potential anticancer agents and antioxidants” (Eur J Med Chem, 2012)
